Values after ≈ are worked out from the molar mass of the structure shown. Active and inactive are the calls of the source. The calls are words filed in the database; no cut-off is given here.
How the values were obtained:
Pseudomonas aeruginosa [1] = experiment: Antimicrobial activity against Pseudomonas aeruginosa ATCC 15499 after 24 hrs by broth micro serial dilution method; assay type: functional; details: ATCC 15499, 24 h
Method in brief: (§1)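 This was broth microdilution in autoclaved Mueller-Hinton broth. 150 µL of compound per well was serially diluted […], and 50 µL of test organism was added. Plates were incubated 24 h at 37 °C and optical density was read.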

Trichoderma viride [2] = experiment: Antifungal activity against Trichoderma viride MTCC 1107 assessed as zone of inhibition at 80 uM after 48 hrs by disc diffusion method; assay type: functional; details: MTCC 1107, 48 h, read-out: IZ
Method in brief: (§2)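 Spores from 4-day potato dextrose agar cultures, suspended in sterile water at 1.5 × 10⁵ CFU/mL. 0.2 mL was spread on potato dextrose agar. 5 mm filter-paper discs soaked with test compound were laid on the lawn. Incubation was 48 h at 28 °C, then the inhibition zone was measured in mm. Fluconazole was the positive control and acetone the negative control.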

QG-56 = experiment: Cytotoxicity against human QG56 cells after 24 hrs by MTT assay; assay type: functional, cell-based
Method in brief: (§3)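 The MTT assay seeded 5 × 10⁴ cells per well and grew them 24 h in RPMI 1640 with compound at 2.5–200 µM. Medium without cells was the blank and adriamycin the positive control. MTT was added for 4 h at 37 °C, formazan was solubilised, and absorbance was read at 570 nm. IC50 is the concentration that cuts viability 50% against untreated cells.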

Curvularia lunata [3] = experiment: Antifungal activity against Curvularia lunata MTCC 581 assessed as zone of inhibition at 80 uM after 48 hrs by disc diffusion method; assay type: functional; details: MTCC 581, 48 h, read-out: IZ; method in brief: as §2
Escherichia coli [4] = experiment: Antimicrobial activity against Escherichia coli ATCC 35218 assessed as diameter of inhibition zone at 40 uM after 24 hrs by Kirby -Baur disc diffusion method; assay type: functional; details: ATCC 35218, 24 h, read-out: DIZ
Method in brief: (§4)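 Kirby-Bauer disc diffusion was used. Acetone stocks (160 µM) were serially doubled down to 80, 40 and 20 µM. 4 µL of each went onto 5 mm sterile paper discs, which were dried 30 min at 50 °C. Inoculum was 1.5 × 10⁸ CFU/mL diluted to 3 × 10² CFU/mL, and 50 µL was spread on Mueller-Hinton agar. After 24 h at 37 °C the inhibition-zone diameter was measured. Ciprofloxacin served as positive control.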

Mus musculus = experiment: Antiinflammatory activity in mouse assessed as inhibition of carrageenan-induced increase in paw volume at 200 mg/kg administered 1 hr prior to carrageenan challenge measured after 3 hrs relative to control; assay type: functional
Method in brief: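 Mice were fasted 2 h and placed in groups of five. Controls received saline i.p. Phenylbutazone was given at 100 mg/kg i.p., curcumin at 200 mg/kg i.p., and derivatives at 200 mg/kg. After 1 h, 0.1 mL of 1% carrageenan in saline was injected subplantar into the right hind paw. Paw volume was followed by plethysmometer for 3 h, and % inhibition was calculated as (Vc − Vt)/Vc × 100.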

Curvularia lunata [5] = experiment: Antifungal activity against Curvularia lunata MTCC 581 after 48 hrs; assay type: functional; details: MTCC 581, 48 h
Staphylococcus aureus [6] = experiment: Antimicrobial activity against Staphylococcus aureus ATCC 11632 assessed as diameter of inhibition zone at 40 uM after 24 hrs by Kirby -Baur disc diffusion method; assay type: functional; details: ATCC 11632, 24 h, read-out: DIZ; method in brief: as §4
Bacillus cereus [7] = experiment: Antimicrobial activity against Bacillus cereus MTCC 7350 after 24 hrs by broth micro serial dilution method; assay type: functional; details: MTCC 7350, 24 h; method in brief: as §1
Trichoderma viride [8] = experiment: Antifungal activity against Trichoderma viride MTCC 1107 assessed as zone of inhibition at 40 uM after 48 hrs by disc diffusion method; assay type: functional; details: MTCC 1107, 48 h, read-out: IZ; method in brief: as §2
HCT-116 = experiment: Cytotoxicity against human HCT116 cells after 24 hrs by MTT assay; assay type: functional, cell-based; method in brief: as §3
Pseudomonas aeruginosa [9] = experiment: Antimicrobial activity against Pseudomonas aeruginosa ATCC 15499 assessed as diameter of inhibition zone at 80 uM after 24 hrs by Kirby -Baur disc diffusion method; assay type: functional; method in brief: as §4
Curvularia lunata [10] = experiment: Antifungal activity against Curvularia lunata MTCC 581 assessed as zone of inhibition at 20 uM after 48 hrs by disc diffusion method; assay type: functional; details: MTCC 581, 48 h, read-out: IZ; method in brief: as §2
Salmonella typhi [11] = experiment: Antimicrobial activity against Salmonella typhi ATCC 23564 assessed as diameter of inhibition zone at 20 uM after 24 hrs by Kirby -Baur disc diffusion method; assay type: functional; details: Salmonella enterica subsp. enterica serovar Typhi
Salmonella typhi [12] = experiment: Antimicrobial activity against Salmonella typhi ATCC 23564 assessed as diameter of inhibition zone at 80 uM after 24 hrs by Kirby -Baur disc diffusion method; assay type: functional, Salmonella enterica subsp. enterica serovar Typhi; details: Salmonella enterica, ATCC 23564, 24 h; read-out: DIZ
Staphylococcus aureus [13] = experiment: Antimicrobial activity against Staphylococcus aureus ATCC 11632 assessed as diameter of inhibition zone at 20 uM after 24 hrs by Kirby -Baur disc diffusion method; assay type: functional; method in brief: as §4
Bacillus cereus [14] = experiment: Antimicrobial activity against Bacillus cereus MTCC 7350 assessed as diameter of inhibition zone at 20 uM after 24 hrs by Kirby -Baur disc diffusion method; assay type: functional; method in brief: as §4
HepG2 = experiment: Cytotoxicity against human HepG2 cells after 24 hrs by MTT assay; assay type: functional, cell-based; method in brief: as §3
Salmonella typhi [15] = experiment: Antimicrobial activity against Salmonella typhi ATCC 23564 assessed as diameter of inhibition zone at 40 uM after 24 hrs by Kirby -Baur disc diffusion method; assay type: functional; details: Salmonella enterica subsp. enterica serovar Typhi
Salmonella typhi [16] = experiment: Antimicrobial activity against Salmonella typhi ATCC 23564 after 24 hrs by broth micro serial dilution method; assay type: functional, Salmonella enterica subsp. enterica serovar Typhi; details: Salmonella enterica, ATCC 23564, 24 h
Aspergillus niger [17] = experiment: Antifungal activity against Aspergillus niger MTCC 1108 after 48 hrs; assay type: functional
Escherichia coli [18] = experiment: Antimicrobial activity against Escherichia coli ATCC 35218 assessed as diameter of inhibition zone at 20 uM after 24 hrs by Kirby -Baur disc diffusion method; assay type: functional; details: ATCC 35218, 24 h, read-out: DIZ; method in brief: as §4
Bacillus cereus [19] = experiment: Antimicrobial activity against Bacillus cereus MTCC 7350 assessed as diameter of inhibition zone at 80 uM after 24 hrs by Kirby -Baur disc diffusion method; assay type: functional; details: MTCC 7350, 24 h, read-out: DIZ; method in brief: as §4
HeLa = experiment: Cytotoxicity against human HeLa cells after 24 hrs by MTT assay; assay type: functional, cell-based; method in brief: as §3
Aspergillus flavus [20] = experiment: Antifungal activity against Aspergillus flavus MTCC 1021 assessed as zone of inhibition at 80 uM after 48 hrs by disc diffusion method; assay type: functional; method in brief: as §2
Escherichia coli [21] = experiment: Antimicrobial activity against Escherichia coli ATCC 35218 after 24 hrs by broth micro serial dilution method; assay type: functional; details: ATCC 35218, 24 h; method in brief: as §1
Curvularia lunata [22] = experiment: Antifungal activity against Curvularia lunata MTCC 581 assessed as zone of inhibition at 40 uM after 48 hrs by disc diffusion method; assay type: functional; details: MTCC 581, 48 h, read-out: IZ; method in brief: as §2
Trichoderma viride [23] = experiment: Antifungal activity against Trichoderma viride MTCC 1107 after 48 hrs; assay type: functional; details: MTCC 1107, 48 h
Staphylococcus aureus [24] = experiment: Antimicrobial activity against Staphylococcus aureus ATCC 11632 assessed as diameter of inhibition zone at 80 uM after 24 hrs by Kirby -Baur disc diffusion method; assay type: functional; details: ATCC 11632, 24 h, read-out: DIZ; method in brief: as §4
Bacillus cereus [25] = experiment: Antimicrobial activity against Bacillus cereus MTCC 7350 assessed as diameter of inhibition zone at 40 uM after 24 hrs by Kirby -Baur disc diffusion method; assay type: functional; method in brief: as §4
Trichoderma viride [26] = experiment: Antifungal activity against Trichoderma viride MTCC 1107 assessed as zone of inhibition at 20 uM after 48 hrs by disc diffusion method; assay type: functional; details: MTCC 1107, 48 h, read-out: IZ; method in brief: as §2
Staphylococcus aureus [27] = experiment: Antimicrobial activity against Staphylococcus aureus ATCC 11632 after 24 hrs by broth micro serial dilution method; assay type: functional; details: ATCC 11632, 24 h; method in brief: as §1
Aspergillus niger [28] = experiment: Antifungal activity against Aspergillus niger MTCC 1108 assessed as zone of inhibition at 80 uM after 48 hrs by disc diffusion method; assay type: functional; method in brief: as §2
Escherichia coli [29] = experiment: Antimicrobial activity against Escherichia coli ATCC 35218 assessed as diameter of inhibition zone at 80 uM after 24 hrs by Kirby -Baur disc diffusion method; assay type: functional; details: ATCC 35218, 24 h, read-out: DIZ; method in brief: as §4
Aspergillus flavus [30] = experiment: Antifungal activity against Aspergillus flavus MTCC 1021 after 48 hrs; assay type: functional

Structure (SMILES)	MIC (Pseudomonas aeruginosa [1]) [µM]	zone of inhibition at 80 µM (Trichoderma viride [2]) [mm]	IC50 (QG-56) [µM]	zone of inhibition at 80 µM (Curvularia lunata [3]) [mm]	zone of inhibition at 40 µM (Escherichia coli [4]) [mm]	inhibition in vivo at 200 mg/kg (Mus musculus) [%]	MIC (Curvularia lunata [5]) [µM]	zone of inhibition at 40 µM (Staphylococcus aureus [6]) [mm]	MIC (Bacillus cereus [7]) [µM]	zone of inhibition at 40 µM (Trichoderma viride [8]) [mm]	IC50 (HCT-116)	diameter of the inhibition zone (DIZ) (Pseudomonas aeruginosa [9])	zone of inhibition at 20 µM (Curvularia lunata [10]) [mm]	diameter of the inhibition zone (DIZ) (Salmonella typhi [11])	zone of inhibition at 80 µM (Salmonella typhi [12]) [mm]	diameter of the inhibition zone (DIZ) (Staphylococcus aureus [13])	diameter of the inhibition zone (DIZ) (Bacillus cereus [14])	IC50 (HepG2) [µM]	diameter of the inhibition zone (DIZ) (Salmonella typhi [15])	MIC (Salmonella typhi [16]) [µM]	also measured
COc1ccc(NS(=O)(=O)c2ccc(/N=N/c3c(/C=C/c4ccc(O)c(OC)c4)nn(-c4ccccc4)c3/C=C/c3ccc(O)c(OC)c3)cc2)nn1	> 80	19	100	19	9	45.1	20 (≈ 14.6 µg/mL)	7	> 80	16	Not Active	inactive	12	inactive	10	inactive	inactive	> 100	inactive	> 80	MIC (Aspergillus niger [17]): inactive; zone of inhibition at 20 µM (Escherichia coli [18]): 8 mm; zone of inhibition at 80 µM (Bacillus cereus [19]): 9 mm; IC50 (HeLa): 50 µM; inhibition zone (IZ) (Aspergillus flavus [20]): inactive; MIC (Escherichia coli [21]): > 80 µM; zone of inhibition at 40 µM (Curvularia lunata [22]): 16 mm; MIC (Trichoderma viride [23]): 40 µM (≈ 29.3 µg/mL); zone of inhibition at 80 µM (Staphylococcus aureus [24]): 9 mm; diameter of the inhibition zone (DIZ) (Bacillus cereus [25]): inactive; zone of inhibition at 20 µM (Trichoderma viride [26]): 12 mm; MIC (Staphylococcus aureus [27]): > 80 µM; inhibition zone (IZ) (Aspergillus niger [28]): inactive; zone of inhibition at 80 µM (Escherichia coli [29]): 11 mm; MIC (Aspergillus flavus [30]): inactive
COc1cc(/C=C/c2nn(-c3ccccc3)c(/C=C/c3ccc(O)c(OC)c3)c2/N=N/c2ccc(S(=O)(=O)Nc3nc(C)cc(C)n3)cc2)ccc1O	> 80	22	100	22	11	37	20 (≈ 14.6 µg/mL)	8	> 80	19	Not Active	inactive	18	inactive	9	inactive	inactive	> 100	inactive	> 80	MIC (Aspergillus niger [17]): inactive; zone of inhibition at 20 µM (Escherichia coli [18]): 9 mm; zone of inhibition at 80 µM (Bacillus cereus [19]): 9 mm; IC50 (HeLa): 50 µM; inhibition zone (IZ) (Aspergillus flavus [20]): inactive; MIC (Escherichia coli [21]): > 80 µM; zone of inhibition at 40 µM (Curvularia lunata [22]): 19 mm; MIC (Trichoderma viride [23]): 20 µM (≈ 14.6 µg/mL); zone of inhibition at 80 µM (Staphylococcus aureus [24]): 9 mm; diameter of the inhibition zone (DIZ) (Bacillus cereus [25]): inactive; zone of inhibition at 20 µM (Trichoderma viride [26]): 18 mm; MIC (Staphylococcus aureus [27]): > 80 µM; inhibition zone (IZ) (Aspergillus niger [28]): inactive; zone of inhibition at 80 µM (Escherichia coli [29]): 12 mm; MIC (Aspergillus flavus [30]): inactive
